Published values collected from several papers.
Target: Broad substrate specificity ATP-binding cassette transporter ABCG2 (ABCG2, Homo sapiens, UniProt Q9UNQ0)
One construct used (Q9UNQ0 1-655): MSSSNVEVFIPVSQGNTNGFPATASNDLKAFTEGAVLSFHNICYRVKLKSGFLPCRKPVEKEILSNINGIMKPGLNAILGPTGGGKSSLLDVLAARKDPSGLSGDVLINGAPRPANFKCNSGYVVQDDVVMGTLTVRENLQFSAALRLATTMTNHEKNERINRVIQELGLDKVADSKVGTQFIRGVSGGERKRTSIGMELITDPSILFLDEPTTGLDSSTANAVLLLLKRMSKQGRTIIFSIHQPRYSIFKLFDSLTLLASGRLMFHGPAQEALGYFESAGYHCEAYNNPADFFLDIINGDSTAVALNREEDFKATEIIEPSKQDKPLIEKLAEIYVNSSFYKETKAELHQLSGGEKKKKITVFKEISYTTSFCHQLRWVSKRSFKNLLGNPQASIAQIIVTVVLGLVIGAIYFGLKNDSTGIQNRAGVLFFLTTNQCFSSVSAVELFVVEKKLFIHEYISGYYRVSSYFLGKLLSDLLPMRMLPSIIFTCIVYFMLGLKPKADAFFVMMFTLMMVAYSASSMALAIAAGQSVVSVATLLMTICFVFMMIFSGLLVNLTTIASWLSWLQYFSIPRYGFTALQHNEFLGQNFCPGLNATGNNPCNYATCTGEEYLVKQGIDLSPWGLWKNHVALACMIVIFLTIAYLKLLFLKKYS

`C/C(O)=C(\C#N)C(=O)Nc1ccc(C(F)(F)F)cc1` gave a Papp A→B of 5.51 ×10⁻⁶ cm/s (Caco-2; 1 µM, 2 h, pH 7.4).
With `N#C/C(=C/c1cc(Cl)cc(Cl)c1)c1cccnc1` the inhibition was ~55% (ligand displacement; 10 µM).
With `C[C@@H](C(=O)N1Cc2c(-c3ccc(C(=O)N4CCCc5ccccc54)cc3)cnn2C[C@@H]1C)c1ccccc1` the Papp B→A was 13.3 ×10⁻⁶ cm/s (dog, MDCK-MDR1).
For `CN(C(=O)n1cnc(-c2ccc[n+]([O-])c2)c1)C1CCCCC1`, the inhibition was 13% (transporter uptake, inhibitor; MDCK-II; 10 µg/mL).
The Ki of `C=C[C@@H]1C[C@]1(NC(=O)[C@@H]1C[C@@H]2CN1C(=O)[C@H](C(C)(C)C)NC(=O)O[C@@H]1C[C@H]1CCCCCc1nc3ccc(OC)cc3nc1O2)C(=O)NS(=O)(=O)C1CC1` is reported as 4 µM (transporter uptake, inhibitor; cell membranes).
`O=C(O)CSc1nnc(Br)n1-c1ccc(C2CC2)c2ccccc12` has an inhibition of 18% (transporter uptake, inhibitor; Caco-2; 3 µM, 2 h).
For `CN(CCC(=O)O)C(=O)c1ccc2c(c1)CC[C@@H]1[C@@H]2CC[C@]2(C)C(c3cncc(F)c3)=CC[C@@H]12`, the IC50 was 7.6 µM (transporter uptake, inhibitor).
The Papp B→A of `CC(C)[C@H]1Cn2ncc(-c3ccc(C(=O)N4CCCc5ccccc54)cc3)c2CN1C(=O)Cc1ccccc1` is reported as 11.9 ×10⁻⁶ cm/s (dog, MDCK-MDR1).
`O=c1cc(-c2ccccc2)oc2cc(O)cc(O)c12` has an inhibition of 92% (transporter uptake, inhibitor; Caco-2; 100 µM, 2 h).
With `CC(=O)c1cc(C(=O)N[C@@H](C)Cn2ccc(-c3ccc(C#N)c(Cl)c3)n2)[nH]n1` the Ki was 0.56 µM (transporter uptake, inhibitor; cell membranes).
